Source: ChEMBL document CHEMBL4665671 (ACS Med Chem Lett, 2019)
Converted amounts (≈) assume the structure as drawn. The source made the active and inactive calls. The calls are words filed in the database; no cut-off is given here.

What was measured:
mTORC2 = mTORC2 (Homo sapiens, UniProt P42345); assay: Inhibition of mTORC2 in human A2058 cells assessed as reduction in PKB phosphorylation at S473 residue incubated for 1 hr by Western blot analysis; assay type: cell-based
[1] = target: T1, Serine/threonine-protein kinase mTOR (Homo sapiens, UniProt P42345); assay: Displacement of alexa fluor 647-labeled kinase tracer 314 from recombinant human N-terminal GST-fused mTOR (1360 to 2549 residues) expressed in baculovirus expression system by TR-FRET assay
[2] = target: Phosphatidylinositol 4,5-bisphosphate 3-kinase catalytic subunit alpha isoform (Homo sapiens, UniProt P42336); assay: Displacement of alexa fluor 647-labeled kinase tracer 314 from recombinant N-terminal His6-tagged p110alpha (unknown origin) by TR-FRET assay
Phosphatidylinositol 4,5-bisphosphate 3-kinase catalytic subunit alpha isoform, sequence (P42336 whole entry, canonical isoform): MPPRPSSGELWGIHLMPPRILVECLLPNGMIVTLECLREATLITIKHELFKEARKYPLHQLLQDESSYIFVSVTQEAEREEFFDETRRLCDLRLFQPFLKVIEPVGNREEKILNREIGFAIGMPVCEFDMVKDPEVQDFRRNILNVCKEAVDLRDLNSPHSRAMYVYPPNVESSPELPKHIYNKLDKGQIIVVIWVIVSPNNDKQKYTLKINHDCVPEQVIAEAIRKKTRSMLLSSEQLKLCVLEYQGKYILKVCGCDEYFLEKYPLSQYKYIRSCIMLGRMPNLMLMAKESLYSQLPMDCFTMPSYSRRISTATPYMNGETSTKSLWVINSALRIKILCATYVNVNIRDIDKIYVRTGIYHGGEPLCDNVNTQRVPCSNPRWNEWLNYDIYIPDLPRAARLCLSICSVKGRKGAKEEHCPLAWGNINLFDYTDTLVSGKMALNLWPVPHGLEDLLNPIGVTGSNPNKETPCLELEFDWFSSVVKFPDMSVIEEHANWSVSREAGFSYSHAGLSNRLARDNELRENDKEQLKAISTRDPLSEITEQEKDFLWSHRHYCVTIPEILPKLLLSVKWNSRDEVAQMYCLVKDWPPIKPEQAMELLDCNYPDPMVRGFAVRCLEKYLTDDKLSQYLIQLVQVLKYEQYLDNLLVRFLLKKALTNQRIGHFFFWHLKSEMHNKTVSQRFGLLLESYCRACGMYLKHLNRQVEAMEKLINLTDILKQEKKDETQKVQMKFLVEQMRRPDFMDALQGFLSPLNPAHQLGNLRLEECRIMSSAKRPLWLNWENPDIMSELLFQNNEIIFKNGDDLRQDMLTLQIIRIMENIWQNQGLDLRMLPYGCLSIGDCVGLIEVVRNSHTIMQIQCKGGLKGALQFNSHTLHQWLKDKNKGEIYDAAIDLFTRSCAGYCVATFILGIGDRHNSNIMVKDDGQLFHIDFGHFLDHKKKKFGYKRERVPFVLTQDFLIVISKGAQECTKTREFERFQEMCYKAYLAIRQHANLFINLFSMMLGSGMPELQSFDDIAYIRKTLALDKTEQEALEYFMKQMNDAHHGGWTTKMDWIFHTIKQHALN

mTORC1 = mTORC1 (Homo sapiens, UniProt P42345); assay: Inhibition of mTORC1 in human A2058 cells assessed as reduction in ribosomal protein S6 phosphorylation at Ser235/236 residues incubated for 1 hr by Western blot analysis; assay type: cell-based
[3] = AUC (0 to 8 hrs) in C57BL/6J mouse plasma at 10 mg/kg, po by UHPLC-MS analysis; assay type: ADME, organism-based; parameters: time < 8 hr, route oral, dose 10 mg/kg; conditions: in vivo
Outline: (§1)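 Male C57BL/6J mice, single oral dose 10 mg/kg. Compound extracted from plasma, brain and thigh muscle at set time points over 8 h and quantified by LC–MS. n = 3, mean per time point.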

[4] = Tmax in C57BL/6J mouse thigh muscle at 10 mg/kg, po by UHPLC-MS analysis; assay type: ADME, organism-based; outline: as §1
[5] = target: T1, Serine/threonine-protein kinase mTOR; assay: Displacement of alexa fluor 647-labeled kinase tracer 314 from recombinant human N-terminal GST-fused mTOR (1360 to 2549 residues) expressed in baculovirus expression system by TR-FRET assay relative to parent compound
[6] = Clearance in C57BL/6J mouse plasma at 10 mg/kg, po by UHPLC-MS analysis; assay type: ADME, organism-based
Outline: (§2)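 Male C57BL/6J mice given a single oral 10 mg/kg dose. Plasma, brain and thigh muscle sampled at set times up to 8 h. Compound extracted from each tissue and quantified by LC–MS. n = 3, mean per time point.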

[7] = Clearance in dog cryopreserved hepatocytes assessed per 10^6 cells at 2.5 uM measured up to 90 mins by LC-MS/MS analysis; assay type: ADME, cell-based, Canis lupus familiaris, Hepatocyte; conditions: 1.5 h
Outline: (§3)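 Cultured rat, mouse, dog and human hepatocytes were incubated with compound. Clearance and half-life were measured. Each experiment was run with n = 3.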

Cytochrome P450 2D6 = Cytochrome P450 2D6 (Homo sapiens, UniProt P10635); assay: Inhibition of CYP2D6 (unknown origin) by fluorescence assay; assay type: ADME
Cytochrome P450 2D6, sequence (P10635 whole entry): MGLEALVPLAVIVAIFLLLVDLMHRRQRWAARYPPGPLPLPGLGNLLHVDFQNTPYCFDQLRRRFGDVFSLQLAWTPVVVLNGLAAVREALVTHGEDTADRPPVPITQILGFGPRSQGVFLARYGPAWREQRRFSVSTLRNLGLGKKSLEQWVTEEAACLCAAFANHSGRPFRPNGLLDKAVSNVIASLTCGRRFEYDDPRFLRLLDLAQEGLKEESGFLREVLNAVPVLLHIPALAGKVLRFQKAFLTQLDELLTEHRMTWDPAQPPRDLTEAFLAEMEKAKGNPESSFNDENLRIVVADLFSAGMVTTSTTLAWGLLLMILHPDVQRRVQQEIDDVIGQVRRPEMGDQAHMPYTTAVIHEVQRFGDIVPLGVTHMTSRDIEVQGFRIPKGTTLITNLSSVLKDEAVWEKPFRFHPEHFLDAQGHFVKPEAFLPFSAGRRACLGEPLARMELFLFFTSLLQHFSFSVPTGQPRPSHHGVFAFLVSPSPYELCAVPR

[8] = Toxicity in po dosed Beagle dog assessed as NOAEL administered via gavage for 14 consecutive days; assay type: organism-based, Canis lupus familiaris; conditions: in vivo, time 14 day
Outline: (§4)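 14-day pilot toxicokinetic study in Wistar rats (males and females assessed separately) and beagle dogs. NOAEL was set in mg/kg/day.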

[9] = Clearance in mouse cryopreserved hepatocytes assessed per 10^6 cells at 2.5 uM measured up to 90 mins by LC-MS/MS analysis; assay type: ADME, cell-based, Hepatocyte; conditions: 1.5 h; outline: as §3
[10] = Toxicity in po dosed Wistar female rat assessed as NOAEL administered via gavage for 14 consecutive days; assay type: organism-based; conditions: in vivo, time 14 day; outline: as §4
[11] = Half life in dog cryopreserved hepatocytes at 2.5 uM measured up to 90 mins by LC-MS/MS analysis; assay type: ADME, cell-based, Canis lupus familiaris, Hepatocyte; conditions: 1.5 h; outline: as §3
OVCAR-3 [12] = assay: Antitumor activity against human OVCAR-3 cells xenografted in BALB/c nude mouse assessed as tumor growth inhibition at 6.3 mg/kg, po qd administered for 28 days starting from day 17 post inoculation and measured on day 45; assay type: functional, organism-based; conditions: time 28.0 day
Outline: (§5)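 BALB/c nude mice inoculated subcutaneously with 5 × 10^6 OVCAR-3 cells on day 0. From day 17, dosed orally once daily for 28 days; controls received vehicle QD. Tumor size tracked over time, tumor weight taken at day 45, body weight recorded at set time points. n = 8, mean ± SEM; two-way ANOVA with Bonferroni or Dunnett's correction.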

[13] = Half life in human cryopreserved hepatocytes at 2.5 uM measured up to 90 mins by LC-MS/MS analysis; assay type: ADME, cell-based, Hepatocyte; conditions: 1.5 h; outline: as §3
[14] = Thermodynamic solubility of the compound in buffer at pH 1.2 to 6.8 incubated for 24 hrs under agitation condition by shake flask method; assay type: physicochemical; conditions: read-out: Therm_solubility
[15] = Half life in rat cryopreserved hepatocytes at 2.5 uM measured up to 90 mins by LC-MS/MS analysis; assay type: ADME, cell-based, Hepatocyte; conditions: 1.5 h; outline: as §3
[16] = Tmax in C57BL/6J mouse plasma at 10 mg/kg, po by UHPLC-MS analysis; assay type: ADME, organism-based; outline: as §1
[17] = Permeability of the compound in PBS at pH 7.4 incubated for 2 hrs under shaking condition by PAMPA; assay type: ADME; conditions: pH 7.4, 2 h
[18] = Ratio of drug level in brain to plasma in C57BL/6J mouse at 10 mg/kg, po by UHPLC-MS analysis; assay type: ADME, organism-based; conditions: brain and plasma, read-out: BPR; outline: as §2
[19] = AUC (0 to 8 hrs) in C57BL/6J mouse thigh muscle at 10 mg/kg, po by UHPLC-MS analysis; assay type: ADME, organism-based; parameters: time < 8 hr, route oral, dose 10 mg/kg; conditions: in vivo; outline: as §1
[20] = Thermodynamic solubility of the compound in buffer at pH 1.2 incubated for 24 hrs under agitation condition by shake flask method; assay type: physicochemical; conditions: read-out: Therm_solubility
Cytochrome P450 1A2 = target: T2, Cytochrome P450 1A2 (Homo sapiens, UniProt P05177); assay: Inhibition of CYP1A2 (unknown origin) by fluorescence assay; assay type: ADME
T2 sequence (P05177 whole entry): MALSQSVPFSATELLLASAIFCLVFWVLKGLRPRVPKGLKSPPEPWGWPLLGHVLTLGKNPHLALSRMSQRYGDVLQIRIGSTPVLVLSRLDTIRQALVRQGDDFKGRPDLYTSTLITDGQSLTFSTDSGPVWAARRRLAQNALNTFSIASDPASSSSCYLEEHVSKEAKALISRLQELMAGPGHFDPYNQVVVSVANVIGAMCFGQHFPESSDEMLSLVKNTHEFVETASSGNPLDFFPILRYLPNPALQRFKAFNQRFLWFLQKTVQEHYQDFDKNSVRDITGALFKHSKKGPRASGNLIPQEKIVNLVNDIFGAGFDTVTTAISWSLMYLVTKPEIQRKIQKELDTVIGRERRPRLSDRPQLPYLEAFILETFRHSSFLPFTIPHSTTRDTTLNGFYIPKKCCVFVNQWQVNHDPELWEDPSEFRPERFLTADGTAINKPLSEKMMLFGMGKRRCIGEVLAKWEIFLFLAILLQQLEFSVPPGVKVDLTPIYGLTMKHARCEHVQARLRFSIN

Cytochrome P450 3A4 = Cytochrome P450 3A4 (Homo sapiens, UniProt P08684); assay: Inhibition of CYP3A4 (unknown origin) by fluorescence assay; assay type: ADME
Cytochrome P450 3A4, sequence (P08684 whole entry): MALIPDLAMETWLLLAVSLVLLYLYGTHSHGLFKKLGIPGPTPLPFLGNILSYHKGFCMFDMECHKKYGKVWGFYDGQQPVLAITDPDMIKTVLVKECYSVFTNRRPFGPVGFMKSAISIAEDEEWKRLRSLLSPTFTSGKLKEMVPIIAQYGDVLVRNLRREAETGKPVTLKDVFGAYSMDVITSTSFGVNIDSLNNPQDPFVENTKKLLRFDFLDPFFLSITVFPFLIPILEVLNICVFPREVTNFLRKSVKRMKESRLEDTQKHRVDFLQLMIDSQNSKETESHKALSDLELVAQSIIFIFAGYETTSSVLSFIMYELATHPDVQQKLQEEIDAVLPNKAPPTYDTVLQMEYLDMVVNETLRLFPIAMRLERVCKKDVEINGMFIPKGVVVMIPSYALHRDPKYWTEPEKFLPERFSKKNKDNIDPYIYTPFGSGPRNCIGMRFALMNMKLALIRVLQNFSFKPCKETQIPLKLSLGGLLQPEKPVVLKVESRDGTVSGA

[21] = AUC (0 to 8 hrs) in C57BL/6J mouse brain at 10 mg/kg, po by UHPLC-MS analysis; assay type: ADME, organism-based; parameters: time < 8 hr, route oral, dose 10 mg/kg; conditions: in vivo; outline: as §1
[22] = Half life in C57BL/6J mouse brain at 10 mg/kg, po by UHPLC-MS analysis; assay type: ADME, organism-based; outline: as §1
[23] = Clearance in human cryopreserved hepatocytes assessed per 10^6 cells at 2.5 uM measured up to 90 mins by LC-MS/MS analysis; assay type: ADME, cell-based, Hepatocyte; conditions: 1.5 h; outline: as §3
[24] = Half life in C57BL/6J mouse thigh muscle at 10 mg/kg, po by UHPLC-MS analysis; assay type: ADME, organism-based; outline: as §1
Mus musculus [25] = assay: Increase in glucose level in C57BL/6J mouse plasma at 10 mg/kg, po measured after 2 hrs by UV/Vis spectrometry analysis; assay type: functional, organism-based
Outline: (§6)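 Male C57BL/6J mice given a single oral 10 mg/kg dose. Plasma glucose and insulin levels followed over time after dosing. Mean ± SEM.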

Mus musculus [26] = assay: Increase in insulin level in C57BL/6J mouse plasma at 10 mg/kg, po measured after 2 hrs by UV/Vis spectrometry analysis; assay type: functional, organism-based; outline: as §6
[27] = Cmax in C57BL/6J mouse brain at 10 mg/kg, po after 30 mins by UHPLC-MS analysis; assay type: ADME, organism-based; parameters: route oral, dose 10 mg/kg, time 30 min; outline: as §1
[28] = Toxicity in BALB/c nude mouse xenografted with human OVCAR3 cells assessed as maximum tolerated dose; conditions: in vivo
OVCAR-3 [29] = assay: Antitumor activity against human OVCAR-3 cells xenografted in BALB/c nude mouse assessed as effect on tumor size at 6.3 mg/kg, po qd administered for 28 days starting from day 17 post inoculation and measured on day 45 (reference value: 1031 mm3); conditions: time 28 day
[30] = Cmax in C57BL/6J mouse plasma at 10 mg/kg, po after 1 hr by UHPLC-MS analysis; assay type: ADME, organism-based; parameters: route oral, dose 10 mg/kg, time 1 hrs; conditions: in vivo; outline: as §1
[31] = Clearance in rat cryopreserved hepatocytes assessed per 10^6 cells at 2.5 uM measured up to 90 mins by LC-MS/MS analysis; assay type: ADME, cell-based, Hepatocyte; conditions: 1.5 h; outline: as §3
[32] = Cmax in C57BL/6J mouse thigh muscle at 10 mg/kg, po after 30 mins by UHPLC-MS analysis; assay type: ADME, organism-based; parameters: route oral, time 30 min, dose 10 mg/kg; outline: as §1
[33] = Toxicity in po dosed Wistar male rat assessed as NOAEL administered via gavage for 14 consecutive days; assay type: organism-based; conditions: in vivo, time 14 day; outline: as §4
[34] = Half life in mouse cryopreserved hepatocytes at 2.5 uM measured up to 90 mins by LC-MS/MS analysis; assay type: ADME, cell-based, Hepatocyte; conditions: 1.5 h; outline: as §3
[35] = Half life in C57BL/6J mouse plasma at 10 mg/kg, po by UHPLC-MS analysis; assay type: ADME, organism-based; outline: as §1
Cytochrome P450 2C19 = Cytochrome P450 2C19 (Homo sapiens, UniProt P33261); assay: Inhibition of CYP2C19 (unknown origin) by fluorescence assay; assay type: ADME
Cytochrome P450 2C19, sequence (P33261 whole entry): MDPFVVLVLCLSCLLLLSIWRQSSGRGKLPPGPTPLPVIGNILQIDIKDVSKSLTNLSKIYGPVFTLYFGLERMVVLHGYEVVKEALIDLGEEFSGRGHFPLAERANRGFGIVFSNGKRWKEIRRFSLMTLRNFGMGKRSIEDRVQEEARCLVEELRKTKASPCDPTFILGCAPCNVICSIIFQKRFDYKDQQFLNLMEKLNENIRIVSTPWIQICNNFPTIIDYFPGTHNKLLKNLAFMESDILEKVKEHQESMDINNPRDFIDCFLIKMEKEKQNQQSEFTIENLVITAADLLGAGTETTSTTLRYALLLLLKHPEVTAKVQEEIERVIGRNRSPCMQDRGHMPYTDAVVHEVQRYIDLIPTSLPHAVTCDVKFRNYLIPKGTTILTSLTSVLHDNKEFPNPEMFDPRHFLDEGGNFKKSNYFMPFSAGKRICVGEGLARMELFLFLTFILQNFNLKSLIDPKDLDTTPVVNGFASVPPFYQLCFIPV

[36] = Tmax in C57BL/6J mouse brain at 10 mg/kg, po by UHPLC-MS analysis; assay type: ADME, organism-based; outline: as §1
[37] = Toxicity in BALB/c nude mouse xenografted with human OVCAR3 cells assessed as effect on body weight at 6.3 mg/kg, po qd administered for 28 days starting from day 17 post inoculation; assay type: organism-based; conditions: in vivo, 672 h, time 28 day; outline: as §5

Molecule `Nc1ncc(-c2nc(N3CCOCC3)nc(N3C[C@H]4CC[C@@H](C3)O4)n2)c(C(F)F)n1` has an IC50 (mTORC2) of 0.084 µM, a Ki [1] of 0.029 µM and a Ki [2] of 0.0044 µM. It also gave an IC50 (mTORC1) of 0.139 µM.

Molecule `Nc1ncc(-c2nc(N3CCOCC3)nc(N3CCOCC3)n2)c(C(F)F)n1` has an AUC [3] of 10315 ng·h/mL, a Tmax [4] of 0.5 h and a Ratio Ki [5] of 2. The CL/F [6] was 15.6 mL/min/kg, the CLH [7] was 6.7 µL/min and the IC50 (Cytochrome P450 2D6) was > 100 µM. For the same molecule, the NOAEL at 336 h [8] was 10 mg/kg, the CLH [9] was 7 µL/min and the NOAEL at 336 h [10] was 2.4 mg/kg. For the same molecule, the t1/2 [11] was 3.528 h, the “growth inhibition (GI)” value (OVCAR-3 [12]) was “Active” and the t1/2 [13] was 5.775 h. The solubility thermodynamic at 24 h [14] was > 1 µg/mL, the t1/2 [15] was 8.67 h and the Tmax [16] was 1 h. The permeability [17] was 8.196 ×10⁻⁶ cm/s, the Kp [18] was 0.3 and the AUC [19] was 4526 ng·h/mL. For the same molecule, the IC50 (mTORC2) was 0.017 µM, the solubility thermodynamic at 24 h [20] was 13.6 µg/mL (≈ 34.5 µM) and the IC50 (Cytochrome P450 1A2) was > 100 µM. The IC50 (Cytochrome P450 3A4) was > 100 µM, the Ki [1] was 0.033 µM and the AUC [21] was 2757 ng·h/mL. For the same molecule, the half-life [22] was 1.6 h, the CLH [23] was 4 µL/min and the half-life [24] was 1.6 h. For the same molecule, the Activity (Mus musculus [25]) was “Active”, the Activity (Mus musculus [26]) was “Active” and the Cmax [27] was 1020 ng/mL. It also gave an MTD [28] of 6.3 mg/kg, an Activity (OVCAR-3 [29]) of 397 mm3 and a Cmax [30] of 3282 ng/mL. It also gave a CLH [31] of 1.5 µL/min, a Cmax [32] of 1810 ng/mL and an NOAEL at 336 h [33] of 3.6 mg/kg. For the same molecule, the t1/2 [34] was 3.208 h, the half-life [35] was 1.7 h and the IC50 (Cytochrome P450 2C19) was > 100 µM. The IC50 (mTORC1) was 0.061 µM, the Tmax [36] was 0.5 h and the Activity [37] was “Non-Toxic”.
